According to ChEMBL document CHEMBL5705905, “Pharmacological targeting of kinases MST1 and MST2 augments tissue repair and regeneration” (Sci Transl Med, 2016):
Active and inactive are the calls of the source. The rule behind the calls is not given here.

Columns and labels:
[1] = test system: Mus musculus; test: In vivo inhibition of MST1/2 in wild-type Mst1fl/fl Mst2fl/fl mouse assessed as high number in nuclear YAP-positive cells at 1 mg/kg, ip administrated daily for 7 days by immunohistochemical staining; type: functional, organism-based; conditions: Liver, time 7.0 day
[2] = target: Calcium/calmodulin-dependent protein kinase type IV (Homo sapiens) (UniProt Q16566); test: Inhibition of CAMK4 (unknown origin) assessed as remaining activity at 1 uM by Kinome scan method relative to control
How it was run: (§1)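 Active-site-dependent competition-binding profiling (KINOMEscan) at 1 μM against a 468-kinase panel; compound supplied from a 10 mM DMSO stock. Read-out is ctrl% = (test signal − positive control signal)/(negative control signal − positive control signal) × 100. DMSO is the negative control (100%) and a control compound the positive control (0%). Lower ctrl% means tighter binding.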

[3] = target: Tyrosine-protein kinase ABL1 (Homo sapiens) (UniProt P00519); test: Inhibition of phosphorylated ABL1 (unknown origin) assessed as remaining activity at 1 uM by Kinome scan method relative to control
[4] = target: Interleukin-1 receptor-associated kinase 4 (Homo sapiens) (UniProt Q9NWZ3); test: Inhibition of IRAK4 (unknown origin) assessed as remaining activity at 1 uM by Kinome scan method relative to control
[5] = target: Non-receptor tyrosine-protein kinase TYK2 (Homo sapiens, UniProt P29597); test: Inhibition of TYK2 JH1 domain (unknown origin) assessed as remaining activity at 1 uM by Kinome scan method relative to control
[6] = target: Serine/threonine-protein kinase 26 (Homo sapiens, UniProt Q9P289); test: Inhibition of MST4 (unknown origin) assessed as remaining activity at 1 uM by Kinome scan method relative to control
[7] = target: Mitogen-activated protein kinase kinase kinase 3 (Homo sapiens, UniProt Q99759); test: Binding affinity to MAP3K3 (unknown origin) assessed as dissociation constant
[8] = target: Ribosomal protein S6 kinase alpha-3 (Homo sapiens) (UniProt P51812); test: Inhibition of N-terminal kinase domain RSK2 (unknown origin) assessed as remaining activity at 1 uM by Kinome scan method relative to control
[9] = Acute toxicity in wild-type mouse assessed as cell proliferation in colon at 3 mg/kg,ip administrated daily for 7 days by Ki67 staining; type: organism-based; conditions: in vivo, 168 h, time 7 day
How it was run: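 Wild-type mice received vehicle or 3 mg/kg i.p. daily for 7 days. Ki67 staining of sections from various tissues with quantification of positive cells, n = 6; means ± SD, Student's t test. Daily weights, physical activity and serum chemistry were also monitored.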

[10] = target: Mitogen-activated protein kinase kinase kinase 6 (Homo sapiens) (UniProt O95382); test: Inhibition of ASK2 (unknown origin) assessed as remaining activity at 1 uM by Kinome scan method relative to control
How it was run: (§2)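 Active-site-dependent competition-binding (KINOMEscan) panel of 468 kinases, test compound at 1 μM (from a 10 mM DMSO stock). Read-out is ctrl% = (test signal − positive control signal)/(negative control signal − positive control signal) × 100. DMSO is the negative control (100%) and a control compound is the positive control (0%). Lower ctrl% means tighter binding.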

[11] = target: T1, Serine/threonine-protein kinase TAO1 (Homo sapiens, UniProt Q7L7X3); test: Binding affinity to TAOK1 (unknown origin) assessed as dissociation constant
T1 sequence (Q7L7X3 whole entry): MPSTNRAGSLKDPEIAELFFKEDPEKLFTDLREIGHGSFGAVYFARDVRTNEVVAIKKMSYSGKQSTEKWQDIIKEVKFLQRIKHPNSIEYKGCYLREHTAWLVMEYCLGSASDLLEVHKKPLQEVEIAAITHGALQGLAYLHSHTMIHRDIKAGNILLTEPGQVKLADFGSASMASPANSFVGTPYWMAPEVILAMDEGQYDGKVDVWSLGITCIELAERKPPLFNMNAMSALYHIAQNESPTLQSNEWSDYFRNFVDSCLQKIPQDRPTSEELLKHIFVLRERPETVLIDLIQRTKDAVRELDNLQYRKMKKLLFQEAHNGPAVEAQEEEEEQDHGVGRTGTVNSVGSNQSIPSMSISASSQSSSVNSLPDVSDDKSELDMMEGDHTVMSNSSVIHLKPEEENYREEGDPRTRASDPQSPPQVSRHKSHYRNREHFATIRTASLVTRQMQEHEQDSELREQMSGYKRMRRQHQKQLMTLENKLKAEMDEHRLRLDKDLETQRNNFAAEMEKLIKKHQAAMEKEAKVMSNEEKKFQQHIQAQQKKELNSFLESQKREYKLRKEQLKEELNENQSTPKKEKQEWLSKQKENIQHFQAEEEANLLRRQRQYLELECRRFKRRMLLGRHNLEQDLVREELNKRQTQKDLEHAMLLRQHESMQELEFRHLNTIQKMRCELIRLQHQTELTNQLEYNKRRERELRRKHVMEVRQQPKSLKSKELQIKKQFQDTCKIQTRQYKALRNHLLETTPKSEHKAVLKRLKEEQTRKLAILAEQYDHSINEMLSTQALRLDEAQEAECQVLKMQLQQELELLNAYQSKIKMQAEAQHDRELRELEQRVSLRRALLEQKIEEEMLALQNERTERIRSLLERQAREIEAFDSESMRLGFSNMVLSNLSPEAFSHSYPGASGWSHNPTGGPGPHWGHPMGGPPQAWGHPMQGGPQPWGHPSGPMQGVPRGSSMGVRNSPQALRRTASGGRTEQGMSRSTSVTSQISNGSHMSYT

[12] = target: 5'-AMP-activated protein kinase catalytic subunit alpha-1 (Homo sapiens) (UniProt Q13131); test: Inhibition of AMPK-alpha1 (unknown origin) assessed as remaining activity at 1 uM by Kinome scan method relative to control; how it was run: as §2
Sequence of 5'-AMP-activated protein kinase catalytic subunit alpha-1 (Homo sapiens) (Q13131 whole entry, looked up): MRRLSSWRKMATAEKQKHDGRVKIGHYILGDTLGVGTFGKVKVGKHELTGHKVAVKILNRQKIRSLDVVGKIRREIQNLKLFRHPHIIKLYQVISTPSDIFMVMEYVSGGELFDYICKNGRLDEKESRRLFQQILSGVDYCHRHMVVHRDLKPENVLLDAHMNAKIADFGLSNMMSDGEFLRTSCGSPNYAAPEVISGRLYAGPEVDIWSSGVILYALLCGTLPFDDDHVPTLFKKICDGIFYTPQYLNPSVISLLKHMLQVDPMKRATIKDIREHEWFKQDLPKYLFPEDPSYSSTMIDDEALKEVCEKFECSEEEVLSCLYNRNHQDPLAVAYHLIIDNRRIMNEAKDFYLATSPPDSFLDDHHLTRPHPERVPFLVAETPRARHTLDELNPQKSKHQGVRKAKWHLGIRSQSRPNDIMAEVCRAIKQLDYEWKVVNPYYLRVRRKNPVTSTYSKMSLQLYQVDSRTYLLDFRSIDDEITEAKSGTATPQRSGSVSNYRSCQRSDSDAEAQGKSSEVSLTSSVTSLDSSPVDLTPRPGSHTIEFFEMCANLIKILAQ

[13] = Acute toxicity in wild-type mouse assessed as ratio of liver weight to body weight at 1 mg/kg,ip administrated twice daily for 6 days; type: organism-based; conditions: in vivo, 144 h, time 6 day
How it was run: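 Wild-type mice underwent two-thirds partial hepatectomy with vehicle or 1 mg/kg i.p. twice per day, starting with a dose before surgery. Liver/body weight ratio was followed over postoperative days, n = 5; means ± SD.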

[14] = test system: Mus musculus; test: In vivo inhibition of MST1/2 in mouse assessed as YAP phosphorylation level at 1 mg/kg, ip administration and measured after between 1.5 to 6 hrs by immunoblot analysis; type: functional, organism-based; conditions: time 1.5-6 hrs
How it was run: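 Wild-type mice received 1 mg/kg intraperitoneally, with vehicle of 0.1% citric acid aqueous solution containing 20% Kolliphor HS 15. Livers were harvested over 0–12 h and lysates immunoblotted for p-MOB1 and p-YAP, normalized to control. Means ± SD, n = 3.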

[15] = target: Tyrosine-protein kinase ABL1 (Homo sapiens, UniProt P00519, Q252H); test: Inhibition of phosphorylated ABL1 Q252H mutant (unknown origin) in presence of ATP by enzymatic assay
[16] = target: Ribosomal protein S6 kinase alpha-2 (Homo sapiens) (UniProt Q15349); test: Inhibition of N-terminal kinase domain RSK3 (unknown origin) assessed as remaining activity at 1 uM by Kinome scan method relative to control
[17] = target: Dual specificity protein kinase CLK2 (Homo sapiens) (UniProt P49760); test: Inhibition of CLK2 (unknown origin) assessed as remaining activity at 1 uM by Kinome scan method relative to control; how it was run: as §1
Sequence of Dual specificity protein kinase CLK2 (Homo sapiens) (P49760 whole entry, looked up): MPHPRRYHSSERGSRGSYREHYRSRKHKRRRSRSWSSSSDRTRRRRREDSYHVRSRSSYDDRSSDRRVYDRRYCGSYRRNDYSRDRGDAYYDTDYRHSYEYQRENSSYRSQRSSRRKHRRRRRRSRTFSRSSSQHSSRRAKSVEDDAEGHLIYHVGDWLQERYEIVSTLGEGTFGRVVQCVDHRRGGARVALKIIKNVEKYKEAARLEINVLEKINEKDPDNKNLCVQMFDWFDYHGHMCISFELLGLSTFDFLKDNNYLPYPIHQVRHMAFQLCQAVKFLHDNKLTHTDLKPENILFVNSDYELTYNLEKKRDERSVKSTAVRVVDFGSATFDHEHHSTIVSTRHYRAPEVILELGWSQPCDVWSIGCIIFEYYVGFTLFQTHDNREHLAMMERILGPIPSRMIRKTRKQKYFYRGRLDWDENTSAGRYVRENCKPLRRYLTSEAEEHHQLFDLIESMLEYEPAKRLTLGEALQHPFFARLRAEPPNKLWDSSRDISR

[18] = target: T1, Serine/threonine-protein kinase TAO1; test: Inhibition of TAOK1 (unknown origin) in presence of ATP by enzymatic assay
[19] = target: Casein kinase I isoform delta (Homo sapiens) (UniProt P48730); test: Inhibition of CSNK1D (unknown origin) assessed as remaining activity at 1 uM by Kinome scan method relative to control; how it was run: as §1
[20] = test system: Mus musculus; test: Anti-colitis activity against DSS-induced mouse assessed as cancerous phenotype at 1 mg/kg, ip administrated daily for 1 week; type: functional, organism-based; conditions: Colon, time 1.0 weeks
How it was run: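 DSS given orally for 7 days. Mice received 1 mg/kg intraperitoneally daily for 1 week. Animals were followed for more than 10 months for cancerous phenotypes.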

[21] = target: Calcium/calmodulin-dependent protein kinase kinase 2 (Homo sapiens) (UniProt Q96RR4); test: Inhibition of CAMKK2 (unknown origin) assessed as remaining activity at 1 uM by Kinome scan method relative to control; how it was run: as §1
Sequence of Calcium/calmodulin-dependent protein kinase kinase 2 (Homo sapiens) (Q96RR4 2-588 limits assumed): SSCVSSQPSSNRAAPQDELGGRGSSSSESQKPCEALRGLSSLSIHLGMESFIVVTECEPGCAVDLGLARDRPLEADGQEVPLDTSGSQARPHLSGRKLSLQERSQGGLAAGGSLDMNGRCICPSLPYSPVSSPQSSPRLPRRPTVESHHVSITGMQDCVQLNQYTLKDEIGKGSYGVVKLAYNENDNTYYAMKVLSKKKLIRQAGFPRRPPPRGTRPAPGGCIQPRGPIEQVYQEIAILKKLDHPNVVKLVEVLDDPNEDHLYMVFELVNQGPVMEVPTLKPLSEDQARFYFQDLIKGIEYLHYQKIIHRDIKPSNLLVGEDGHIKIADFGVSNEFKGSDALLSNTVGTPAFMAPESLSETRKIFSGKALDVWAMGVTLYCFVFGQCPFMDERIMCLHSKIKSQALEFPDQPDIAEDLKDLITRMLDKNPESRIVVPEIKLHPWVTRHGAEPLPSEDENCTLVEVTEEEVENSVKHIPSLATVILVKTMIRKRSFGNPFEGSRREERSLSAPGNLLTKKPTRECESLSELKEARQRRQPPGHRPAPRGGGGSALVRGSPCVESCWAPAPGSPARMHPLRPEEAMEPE

[22] = target: Tyrosine-protein kinase ABL2 (Homo sapiens) (UniProt P42684); test: Inhibition of ABL2 (unknown origin) assessed as remaining activity at 1 uM by Kinome scan method relative to control; how it was run: as §2
Sequence of Tyrosine-protein kinase ABL2 (Homo sapiens) (P42684 whole entry): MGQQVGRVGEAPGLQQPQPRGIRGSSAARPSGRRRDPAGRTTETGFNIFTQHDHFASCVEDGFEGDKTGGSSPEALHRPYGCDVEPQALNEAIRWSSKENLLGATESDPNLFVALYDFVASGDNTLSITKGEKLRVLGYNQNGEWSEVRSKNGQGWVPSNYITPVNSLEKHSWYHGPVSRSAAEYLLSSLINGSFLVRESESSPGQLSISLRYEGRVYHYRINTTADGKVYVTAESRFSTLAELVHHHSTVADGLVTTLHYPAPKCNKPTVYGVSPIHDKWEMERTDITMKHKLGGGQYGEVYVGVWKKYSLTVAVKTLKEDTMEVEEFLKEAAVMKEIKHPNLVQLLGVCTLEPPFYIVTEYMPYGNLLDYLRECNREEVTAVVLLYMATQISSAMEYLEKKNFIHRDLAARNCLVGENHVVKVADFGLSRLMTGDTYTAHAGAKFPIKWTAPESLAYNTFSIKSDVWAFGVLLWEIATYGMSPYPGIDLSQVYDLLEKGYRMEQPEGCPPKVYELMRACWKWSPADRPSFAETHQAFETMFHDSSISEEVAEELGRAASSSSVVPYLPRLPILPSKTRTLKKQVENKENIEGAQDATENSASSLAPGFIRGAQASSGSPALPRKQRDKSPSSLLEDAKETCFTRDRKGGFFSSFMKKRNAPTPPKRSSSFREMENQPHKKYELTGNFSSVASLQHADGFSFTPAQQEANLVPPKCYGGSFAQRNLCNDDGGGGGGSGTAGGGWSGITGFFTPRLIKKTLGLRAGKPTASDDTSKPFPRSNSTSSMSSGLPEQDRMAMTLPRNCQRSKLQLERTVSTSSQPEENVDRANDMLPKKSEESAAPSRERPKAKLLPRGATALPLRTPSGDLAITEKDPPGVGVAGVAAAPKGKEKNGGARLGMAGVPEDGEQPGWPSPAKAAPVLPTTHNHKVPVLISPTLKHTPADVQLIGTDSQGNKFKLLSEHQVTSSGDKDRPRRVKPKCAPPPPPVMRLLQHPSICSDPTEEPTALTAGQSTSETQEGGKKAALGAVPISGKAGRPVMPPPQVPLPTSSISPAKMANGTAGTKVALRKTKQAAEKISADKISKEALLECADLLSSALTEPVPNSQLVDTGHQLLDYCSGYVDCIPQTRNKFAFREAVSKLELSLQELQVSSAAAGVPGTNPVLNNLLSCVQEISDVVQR

[23] = Toxicity in mouse assessed as cancer cell growth at 1 mg/kg, ip administered for 2 months; type: organism-based; conditions: in vivo, 1460 h
How it was run: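 Wild-type mice were given 1 mg/kg i.p. daily for 2 months and examined for cancer growth and serum α-fetoprotein.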

[24] = target: Tyrosine-protein kinase ABL1 (Homo sapiens, UniProt P00519, M351T); test: Inhibition of phosphorylated ABL1 M351T mutant (unknown origin) in presence of ATP by enzymatic assay
[25] = target: Ribosomal protein S6 kinase alpha-4 (Homo sapiens) (UniProt O75676); test: Inhibition of C-terminal kinase domain RPS6KA4 (unknown origin) assessed as remaining activity at 1 uM by Kinome scan method relative to control; how it was run: as §2
[26] = target: Serine/threonine-protein kinase TAO3 (Homo sapiens) (UniProt Q9H2K8); test: Inhibition of TAOK3 (unknown origin) assessed as remaining activity at 1 uM by Kinome scan method relative to control
Sequence of Serine/threonine-protein kinase TAO3 (Homo sapiens) (Q9H2K8 whole entry): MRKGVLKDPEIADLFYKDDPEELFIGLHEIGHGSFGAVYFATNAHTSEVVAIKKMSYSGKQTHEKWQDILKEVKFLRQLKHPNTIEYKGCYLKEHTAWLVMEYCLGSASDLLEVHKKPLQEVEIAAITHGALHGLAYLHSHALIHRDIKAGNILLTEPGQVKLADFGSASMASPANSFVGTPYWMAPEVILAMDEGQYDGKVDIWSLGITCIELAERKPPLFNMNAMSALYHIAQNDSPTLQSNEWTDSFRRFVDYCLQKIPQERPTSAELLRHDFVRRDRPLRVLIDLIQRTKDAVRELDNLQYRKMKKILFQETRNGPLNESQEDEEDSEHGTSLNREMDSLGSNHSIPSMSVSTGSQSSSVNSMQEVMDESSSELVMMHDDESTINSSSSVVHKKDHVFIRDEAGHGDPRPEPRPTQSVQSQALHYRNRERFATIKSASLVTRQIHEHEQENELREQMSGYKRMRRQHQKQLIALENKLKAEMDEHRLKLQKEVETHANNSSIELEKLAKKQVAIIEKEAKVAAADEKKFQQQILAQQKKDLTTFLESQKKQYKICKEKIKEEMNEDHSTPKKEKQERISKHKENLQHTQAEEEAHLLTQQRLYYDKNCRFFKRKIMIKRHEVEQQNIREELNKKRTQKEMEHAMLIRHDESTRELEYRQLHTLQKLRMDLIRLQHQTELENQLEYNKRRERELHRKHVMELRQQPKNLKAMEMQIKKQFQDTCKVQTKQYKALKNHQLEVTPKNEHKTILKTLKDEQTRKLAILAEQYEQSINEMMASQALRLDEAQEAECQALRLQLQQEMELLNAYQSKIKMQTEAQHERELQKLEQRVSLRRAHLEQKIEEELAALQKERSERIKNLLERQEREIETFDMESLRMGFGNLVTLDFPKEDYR

CN1C(=O)c2sccc2N(C)c2nc(Nc3ccc(S(N)(=O)=O)cc3)ncc21
inhibition [1]: Active | Activity [2]: 100% | Activity [3]: 13% | Activity [4]: 100% | Activity [5]: 2.7% | Activity [6]: 0.6% | Kd [7]: 27 nM | Activity [8]: 76% | Activity [9]: Non-Toxic | Activity [10]: 84% | Kd [11]: 180 nM | Activity [12]: 100% | Activity [13]: Non-Toxic | inhibition [14]: Active | IC50 [15]: 11.6 nM | Activity [16]: 97% | Activity [17]: 71% | IC50 [18]: 165 nM | Activity [19]: 90% | Activity [20]: Active | Activity [21]: 84% | Activity [22]: 96% | Activity [23]: Non-Toxic | IC50 [24]: 17.6 nM | Activity [25]: 69% | Activity [26]: 4.5%
